Laboratory results published in ChEMBL document CHEMBL1667819, “Aminopyridinecarboxamide-based inhaled IKK-2 inhibitors for asthma and COPD: Structure-activity relationship” (Bioorg Med Chem, 2011).

Legend:
PBMC = assay: Inhibition of LPS-stimulated TNFalpha release in human PBMC; format: functional, cell-based
How it was run: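 PBMC were Ficoll-isolated from heparinized blood of healthy donors and plated at 2.5 × 10⁵ cells/well in RPMI 1640 with 5% FBS and penicillin–streptomycin. Cells were preincubated with compound for 1 h, then stimulated with LPS (20 ng/ml) for 16 h. Supernatant TNFα was measured by ELISA, and IC50 is the mean of ≥3 experiments.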

[1] = Half life in human liver microsomes
[2] = target: T1, Inhibitor of nuclear factor kappa-B kinase subunit beta (Homo sapiens) (UniProt O14920); assay: Binding affinity to human recombinant IKK2 assessed as half life
T1 sequence (whole entry): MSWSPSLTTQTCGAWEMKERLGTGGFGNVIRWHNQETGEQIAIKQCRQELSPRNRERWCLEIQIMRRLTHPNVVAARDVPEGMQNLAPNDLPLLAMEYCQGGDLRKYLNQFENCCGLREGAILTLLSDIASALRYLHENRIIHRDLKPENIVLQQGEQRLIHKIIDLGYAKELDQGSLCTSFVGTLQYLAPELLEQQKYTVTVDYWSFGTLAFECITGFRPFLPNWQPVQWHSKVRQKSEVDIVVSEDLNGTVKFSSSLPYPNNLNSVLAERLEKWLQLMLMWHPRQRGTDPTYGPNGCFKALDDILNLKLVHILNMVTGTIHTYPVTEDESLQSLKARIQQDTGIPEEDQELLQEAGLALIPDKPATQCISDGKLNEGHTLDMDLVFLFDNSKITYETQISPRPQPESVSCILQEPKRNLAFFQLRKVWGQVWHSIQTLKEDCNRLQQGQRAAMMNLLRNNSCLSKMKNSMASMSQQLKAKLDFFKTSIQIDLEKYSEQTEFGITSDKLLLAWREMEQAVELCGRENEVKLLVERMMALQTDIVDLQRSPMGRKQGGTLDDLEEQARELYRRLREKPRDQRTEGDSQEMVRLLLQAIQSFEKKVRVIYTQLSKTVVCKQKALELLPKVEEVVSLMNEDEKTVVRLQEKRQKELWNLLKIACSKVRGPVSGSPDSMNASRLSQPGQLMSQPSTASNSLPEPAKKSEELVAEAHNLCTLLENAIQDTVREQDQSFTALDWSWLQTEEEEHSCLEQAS

[3] = target: T1, Inhibitor of nuclear factor kappa-B kinase subunit beta (Homo sapiens); assay: Binding affinity to human IKK2 in PBMC assessed as half life by cell-based assay
How it was run: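 Cryopreserved PBMC were thawed and plated, then exposed to compound for 1 h. Compound was removed by four spin-and-aspirate washes, and an unwashed plate served as control. Loss of inhibition after washout gave the cellular half-life.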

[4] = target: Voltage-gated inwardly rectifying potassium channel KCNH2 (Homo sapiens, UniProt Q12809); assay: Displacement of dofetilide from human ERG transfected in HEK293 cells by fluorescence polarization assay
Sequence of Voltage-gated inwardly rectifying potassium channel KCNH2 (Q12809 whole entry): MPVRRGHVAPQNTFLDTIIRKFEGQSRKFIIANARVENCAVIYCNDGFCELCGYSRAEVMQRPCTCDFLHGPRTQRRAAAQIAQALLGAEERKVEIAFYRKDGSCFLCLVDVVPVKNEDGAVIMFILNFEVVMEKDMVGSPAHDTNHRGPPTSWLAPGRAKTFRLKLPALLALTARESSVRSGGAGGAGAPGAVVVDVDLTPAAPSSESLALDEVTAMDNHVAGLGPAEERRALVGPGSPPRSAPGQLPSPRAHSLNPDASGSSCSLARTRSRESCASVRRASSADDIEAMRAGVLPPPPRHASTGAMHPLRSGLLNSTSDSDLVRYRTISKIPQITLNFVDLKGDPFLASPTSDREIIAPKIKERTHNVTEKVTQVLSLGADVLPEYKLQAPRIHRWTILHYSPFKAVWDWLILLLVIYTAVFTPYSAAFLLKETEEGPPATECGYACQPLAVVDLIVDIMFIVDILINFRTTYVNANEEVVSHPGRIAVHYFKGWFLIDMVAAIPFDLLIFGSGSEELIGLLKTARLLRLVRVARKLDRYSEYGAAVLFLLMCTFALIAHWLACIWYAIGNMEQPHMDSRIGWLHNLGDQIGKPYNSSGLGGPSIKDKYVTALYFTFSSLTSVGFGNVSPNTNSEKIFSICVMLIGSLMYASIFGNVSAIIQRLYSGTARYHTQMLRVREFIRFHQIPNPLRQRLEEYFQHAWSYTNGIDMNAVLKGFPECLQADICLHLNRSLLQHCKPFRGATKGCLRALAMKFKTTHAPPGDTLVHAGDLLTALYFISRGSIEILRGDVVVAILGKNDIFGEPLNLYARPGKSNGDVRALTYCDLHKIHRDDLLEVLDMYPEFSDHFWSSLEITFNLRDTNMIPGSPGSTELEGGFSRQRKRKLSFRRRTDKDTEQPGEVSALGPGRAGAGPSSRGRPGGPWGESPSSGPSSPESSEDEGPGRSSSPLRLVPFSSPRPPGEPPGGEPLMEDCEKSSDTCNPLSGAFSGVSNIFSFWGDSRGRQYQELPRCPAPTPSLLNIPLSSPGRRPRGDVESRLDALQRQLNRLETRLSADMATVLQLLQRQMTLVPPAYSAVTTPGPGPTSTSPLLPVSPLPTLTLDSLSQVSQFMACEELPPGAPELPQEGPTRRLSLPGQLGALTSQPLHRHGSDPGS
How it was run: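 Competition binding used membranes from HEK-293 cells transfected with hERG. Test compound competed with Cy3B-tagged N-desmethyl dofetilide for channel binding, with fluorescence polarization read-out. Values are given as % of effect.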

[5] = target: T2, Inhibitor of nuclear factor kappa-B kinase subunit beta (Homo sapiens, UniProt O14920); assay: Inhibition of human recombinant IKK2
T2 sequence (O14920 whole entry): T1 sequence (whole entry)

Compound | IC50 (PBMC) [nM] | half-life ([1]; liver microsomes) [h] | T1/2 [2] [h] | T1/2 [3] [h] | inhibition (INH) [4] [%] | IC50 [5] [nM] | half-life ([1]; microsomes) [h]
COCCCn1cc(CN2CCN(c3cc(C(=O)Nc4ccc5c(c4)-c4c(c(C(N)=O)nn4-c4ccc(F)cc4)CC5)c(Cl)cn3)CC2)cn1 | 16 | 0.05 | 4 | > 4 | 76 | 2.8 | –
COCCOC(=O)Cn1cc(CN2CCN(c3cc(C(=O)Nc4ccc5c(c4)-c4c(c(C(N)=O)nn4-c4ccc(F)cc4)CC5)c(Cl)cn3)CC2)cn1 | 9 | – | 4 | > 4 | 66 | 1.3 | –
CCOC(=O)Cn1cc(CN2CCN(c3cc(C(=O)Nc4ccc5c(c4)-c4c(c(C(N)=O)nn4-c4ccc(F)cc4)CC5)c(Cl)cn3)CC2)cn1 | 6 | 0.05 | 5 | > 4 | 95 | 1 | –
CN1CCN(c2cc(C(=O)Nc3ccc4c(c3)-c3c(c(C(N)=O)nn3-c3ccc(F)cc3)CC4)c(Cl)cn2)CC1 | 39 | – | 3 | – | – | 1.6 | –
NC(=O)c1nn(-c2ccc(F)cc2)c2c1CCc1ccc(NC(=O)c3cc(N4CCC(O)CC4)ncc3Cl)cc1-2 | 15 | – | 0.1 | – | – | 0.6 | –
Cc1nn(C)cc1CN1CCN(c2cc(C(=O)Nc3ccc4c(c3)-c3c(c(C(N)=O)nn3-c3ccc(F)cc3)CC4)c(Cl)cn2)CC1 | 118 | – | 8 | – | – | 4.3 | –
Cn1cc(CN2CCN(c3cc(C(=O)Nc4ccc5c(c4)-c4c(c(C(N)=O)nn4-c4ccc(F)cc4)CC5)c(Cl)cn3)CC2)cn1 | 11 | 0.283 | 4 | – | 91 | 3 | –
CN(C)C(=O)Cn1cc(CN2CCN(c3cc(C(=O)Nc4ccc5c(c4)-c4c(c(C(N)=O)nn4-c4ccc(F)cc4)CC5)c(Cl)cn3)CC2)cn1 | 13 | 0.133 | 5 | < 4 | 50 | 2.3 | –
CN(C)CCCn1cc(CN2CCN(c3cc(C(=O)Nc4ccc5c(c4)-c4c(c(C(N)=O)nn4-c4ccc(F)cc4)CC5)c(Cl)cn3)CC2)cn1 | 12 | 0.183 | 4 | > 4 | 42 | 3.7 | –
CC(C)NC(=O)Cn1cc(CN2CCN(c3cc(C(=O)Nc4ccc5c(c4)-c4c(c(C(N)=O)nn4-c4ccc(F)cc4)CC5)c(Cl)cn3)CC2)cn1 | 36 | – | 5 | – | 94 | 2 | –
Cn1cc(CN2CCN(c3cc(C(=O)Nc4ccc5c(c4)-c4c(c(C(N)=O)nn4-c4ccc(F)cc4)CC5)c(Cl)cn3)C(C(=O)O)C2)cn1 (centres undefined) | 529 | – | 4.2 | – | – | 0.5 | –
CN1CCN(c2cc(C(=O)Nc3ccc4c(c3)-c3c(c(C(N)=O)nn3-c3cccc(F)c3)CC4)c(Cl)cn2)CC1 | 14 | – | 2 | – | – | 4.8 | –
CN1CCN(c2cc(C(=O)Nc3ccc4c(c3)-c3c(c(C(N)=O)nn3-c3cccc(O)c3)CC4)c(Cl)cn2)CC1 | 89 | – | 1 | – | – | 1.2 | –
NC(=O)c1nn(-c2ccc(F)cc2)c2c1CCc1ccc(NC(=O)c3cc(N4CCN(Cc5cnn(CC(=O)N(CCO)CCO)c5)CC4)ncc3Cl)cc1-2 | 474 | – | 4 | > 4 | -1 | 10.2 | –
CCOC(=O)CCn1cc(CN2CCN(c3cc(C(=O)Nc4ccc5c(c4)-c4c(c(C(N)=O)nn4-c4ccc(F)cc4)CC5)c(Cl)cn3)CC2)cn1 | 14 | 0.05 | 6 | > 4 | 90 | 4.7 | –
Cc1c(CN2CCN(c3cc(C(=O)Nc4ccc5c(c4)-c4c(c(C(N)=O)nn4-c4ccc(F)cc4)CC5)c(Cl)cn3)CC2)cnn1C | 67 | – | 8 | – | – | 2.8 | –
COCCNc1cc(C(=O)Nc2ccc3c(c2)-c2c(c(C(N)=O)nn2-c2ccc(F)cc2)CC3)c(Cl)cn1 | 134 | – | 0.1 | – | – | 0.6 | –
COCCOCCCn1cc(CN2CCN(c3cc(C(=O)Nc4ccc5c(c4)-c4c(c(C(N)=O)nn4-c4ccc(F)cc4)CC5)c(Cl)cn3)CC2)cn1 | 21 | 0.05 | 4 | < 4 | 69 | 6.6 | –

Compound | IC50 (PBMC) [nM] | half-life ([1]; liver microsomes) [h] | T1/2 [2] [h] | T1/2 [3] [h] | inhibition (INH) [4] [%] | IC50 [5] [nM] | half-life ([1]; microsomes) [h]
N#CCCn1cc(CN2CCN(c3cc(C(=O)Nc4ccc5c(c4)-c4c(c(C(N)=O)nn4-c4ccc(F)cc4)CC5)c(Cl)cn3)CC2)cn1 | 9 | 0.1 | 5 | > 4 | 98 | 7.6 | –
NC(=O)c1nn(-c2ccc(F)cc2)c2c1CCc1ccc(NC(=O)c3cc(N4CCN(Cc5cn[nH]c5)CC4)ncc3Cl)cc1-2 | 16 | – | 3 | – | 78 | 1.9 | 0.133
CN1CCN(c2cc(C(=O)Nc3ccc4c(c3)-c3c(c(C(N)=O)nn3-c3ccc(F)c(F)c3)CC4)c(Cl)cn2)CC1 | 65 | – | – | – | – | 10 | –
COC(=O)Cn1cc(CN2CCN(c3cc(C(=O)Nc4ccc5c(c4)-c4c(c(C(N)=O)nn4-c4ccc(F)cc4)CC5)c(Cl)cn3)CC2)cn1 | 54 | – | 6 | – | 24 | 1.1 | –
Cc1ccc(-n2nc(C(N)=O)c3c2-c2cc(NC(=O)c4cc(N5CCN(C)CC5)ncc4Cl)ccc2CC3)cc1 | 38 | – | – | – | – | 14 | –
CNC(=O)Cn1cc(CN2CCN(c3cc(C(=O)Nc4ccc5c(c4)-c4c(c(C(N)=O)nn4-c4ccc(F)cc4)CC5)c(Cl)cn3)CC2)cn1 | 15 | 0.217 | 6 | > 4 | 57 | 1.4 | –
CN1CCN(c2cc(C(=O)Nc3ccc4c(c3)-c3c(c(C(N)=O)nn3-c3ccc(Cl)c(O)c3)CC4)c(Cl)cn2)CC1 | – | – | 1 | – | – | 2.2 | –
NC(=O)c1nn(-c2ccc(F)cc2)c2c1CCc1ccc(NC(=O)c3cc(N4CCN(Cc5cnn(CC(=O)O)c5)CC4)ncc3Cl)cc1-2 | 221 | 2 | – | – | 29 | 0.5 | –
Cn1cc(CN2CCN(c3cc(C(=O)Nc4ccc5c(c4)-c4c(c(C(N)=O)nn4-c4cccc(F)c4)CC5)c(Cl)cn3)CC2)cn1 | 14 | – | 3 | – | 83 | – | 0.233
Cn1cc(CN2CCN(c3cc(C(=O)Nc4ccc5c(c4)-c4c(c(C(N)=O)nn4-c4ccc(F)cc4)CC5)c(Cl)cn3)CC2C(=O)O)cn1 (centres undefined) | 432 | – | 0.3 | – | – | 3.9 | –
CN1CCN(c2cc(C(=O)Nc3ccc4c(c3)-c3c(c(C(N)=O)nn3-c3ccc(O)cc3)CC4)c(Cl)cn2)CC1 | 75 | – | 1 | – | – | 3.5 | –
CN1CCN(c2cc(C(=O)Nc3ccc4c(c3)-c3c(c(C(N)=O)nn3-c3ccc(O)c(Cl)c3)CC4)c(Cl)cn2)CC1 | 46 | – | 1 | – | – | 2.8 | –
CCn1cc(CN2CCN(c3cc(C(=O)Nc4ccc5c(c4)-c4c(c(C(N)=O)nn4-c4ccc(F)cc4)CC5)c(Cl)cn3)CC2)cn1 | 102 | – | > 8 | – | – | 4.2 | –
CN(C)CCCNC(=O)Cn1cc(CN2CCN(c3cc(C(=O)Nc4ccc5c(c4)-c4c(c(C(N)=O)nn4-c4ccc(F)cc4)CC5)c(Cl)cn3)CC2)cn1 | 26 | – | 6 | – | 34 | 3.3 | 0.6
COCCN1CCN(c2cc(C(=O)Nc3ccc4c(c3)-c3c(c(C(N)=O)nn3-c3ccc(F)cc3)CC4)c(Cl)cn2)CC1 | 8 | – | 0.6 | – | – | 1.9 | –
C[C@H]1CN(c2cc(C(=O)Nc3ccc4c(c3)-c3c(c(C(N)=O)nn3-c3ccc(F)cc3)CC4)c(Cl)cn2)CCN1Cc1cnn(C)c1 | 9 | – | 6 | – | – | 3.5 | –
COc1ccc(-n2nc(C(N)=O)c3c2-c2cc(NC(=O)c4cc(N5CCN(C)CC5)ncc4Cl)ccc2CC3)cc1 | 33 | – | – | – | – | 6.1 | –
